Shown are actives, neighbours in structure and some others; about 3.4% of the full set was active somewhere.
TAAR1 antagonist: antagonists of human TAAR1 | Q96RJ0 | CHO RD-HGA16 TAAR1, Fluo-8 calcium fluorescence, antagonist | inhibition, % at 3 µM | 1.5% of 360,000 active | AID 624466;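 active = inhibition above a per-plate cutoff, the mean inhibition of test compounds on that plate plus 3 SD, cut at about 49% in these data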
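Assay system: CHO-derived RD-HGA16 cells stably expressing human TAAR1 plus Gα16. Timing: 140 s kinetic read after compound, 140 s after agonist. Technique: kinetic Fluo-8 calcium fluorescence measurement. Measure: % inhibition of agonist calcium response.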
TAAR1 agonist: agonists of human TAAR1. 0.99% of 360,000 active. Q96RJ0. activation, % at 3 µM. CHO RD-HGA16 TAAR1, Fluo-8 calcium fluorescence; vehicle wells 0%, saturating PEA agonist 100%;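 active = activation above the mean activation of all test compounds in the run plus 3 SD, cut at about 38% in these data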
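Assay system – CHO-derived RD-HGA16 cells with stable Gα16 and human TAAR1 · Compound dosing – one-point dosing at 3 µM (nominal) · Incubation – 17-24 h seeding, 75 min 37 °C dye, 30 min RT · Measured by – kinetic Fluo-8 calcium fluorescence · Control set – DMSO vehicle as 0%, PEA at EC100 as 100% · Repeats – single well for each compound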
LANA-H2B inh: blocks KSHV LANA binding to histone H2A/H2B. 0.6% of 320,000 active. cell-free LANA-H2A/H2B peptide, fluorescence polarization. Q9QR71. inhibition, % (concentration not given with the values); in the data active = inhibition mostly above about 10%, no sharp cut-off; inactive = mostly below about 6.7%
TRPML3 agonist: activates the human TRPML3 channel; activation, % at 3 µM; HEK293 TRPML3-YFP, Fluo-8 calcium fluorescence; 100% = the carbachol control signal; 0.29% of 220,000 active;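 active = activation above its plate's cutoff, the mean activation of the plate's test wells plus 3 SD, cut at about 12% in these data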
Target sequence (Q8TDD5 whole entry, looked up): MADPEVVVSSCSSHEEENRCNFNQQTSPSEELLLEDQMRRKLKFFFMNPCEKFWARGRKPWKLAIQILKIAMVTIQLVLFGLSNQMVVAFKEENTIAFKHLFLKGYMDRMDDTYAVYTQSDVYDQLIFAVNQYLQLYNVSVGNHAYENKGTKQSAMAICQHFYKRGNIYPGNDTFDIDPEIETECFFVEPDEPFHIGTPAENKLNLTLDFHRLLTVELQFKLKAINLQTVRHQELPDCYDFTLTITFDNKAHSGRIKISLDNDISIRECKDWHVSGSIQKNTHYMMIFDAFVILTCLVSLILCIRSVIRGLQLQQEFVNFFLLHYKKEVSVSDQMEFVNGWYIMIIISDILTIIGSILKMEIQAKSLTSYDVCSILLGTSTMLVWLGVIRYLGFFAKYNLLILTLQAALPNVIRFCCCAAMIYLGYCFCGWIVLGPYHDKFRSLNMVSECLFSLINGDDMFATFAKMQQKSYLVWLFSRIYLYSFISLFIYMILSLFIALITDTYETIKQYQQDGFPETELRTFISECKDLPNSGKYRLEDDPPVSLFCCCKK
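Material: TRPML3-YFP stable HEK293 cells | Dosing: One concentration, 3 µM nominal, 0.3% DMSO | Timing: 125 s total fluorescence read per well | Technique: Fluo-8 calcium dye fluorescence, ex 470-495, em 515-575 nm | Measure: Percent activation from peak-to-basal fluorescence ratio, scaled between DMSO and carbachol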
GPR7 antagonist: antagonists of human GPR7 (neuropeptides B/W receptor 1); P48145; GPR7-expressing cells, fluorescence antagonist assay; inhibition, % at 4.4 µM; 1.1% of 290,000 active; AID 1861; in the data active = inhibition above about 16%, passing the limit was not always enough;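 also: cells stimulated with the agonist NPW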
TRPN1 ag: activates the zebrafish TRPN1 channel; HEK293 zebrafish TRPN1-YFP, Fluo-8 calcium fluorescence; 100% = response to 87 µM carbachol; AID 1424; activation, % at 3 µM; 0.18% of 220,000 active;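 active = activation above its plate's cutoff, the mean activation of test wells on that plate plus 3 SD, cut at about 19% in these data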
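Material: zebrafish TRPN1-YFP in HEK293 cells; Doses: single test compound dose, 3 µM nominal, 0.3% DMSO; Timing: dye loading 1 h at 37 °C, then 30 min room temperature; Technique: intracellular calcium fluorescence with Fluo-8; Benchmarks: high carbachol 87 µM, low DMSO alone.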
Each line names hits and unclear results; the compound was inactive in the other large screens.

CCOc1ccc(N(C)c2ccc(/C=C3/SC(=S)NC3=O)cc2)cc1	TAAR1 antagonist 59.1 (no result: TRPML3 agonist, TRPN1 ag)
COCCCNC(=S)N1CCN(C(=O)C(=O)Nc2ccc(C(=O)OC)cc2)CC1	none
CC(C)(C)OC(=O)N1CCC2CCN(S(C)(=O)=O)CC21 (stereo not given)	none (no result: LANA-H2B inh, TRPML3 agonist, GPR7 antagonist, TRPN1 ag)
O=C(COC(=O)c1ccc(F)cc1F)Nc1ccc(Cl)cn1	LANA-H2B inh 25 (no result: TRPML3 agonist, GPR7 antagonist, TRPN1 ag)
Cc1noc(C)c1-c1ccc(C(=O)NCc2cccc(Cl)c2)c2occc12	none (no result: LANA-H2B inh, TRPML3 agonist, GPR7 antagonist, TRPN1 ag)
Cc1c(NC(=O)C(C)N(c2ccccc2)S(C)(=O)=O)c(=O)n(-c2ccccc2)n1C (stereo not given)	LANA-H2B inh 40
COc1ccc(S(=O)(=O)N2CCCCC2)cc1NC(=O)C1COc2ccccc2O1 (stereo not given)	TAAR1 antagonist 58 (no result: TRPML3 agonist, GPR7 antagonist, TRPN1 ag)
CC1(c2ccc(OC(F)F)cc2)NC(=O)N(CC(=O)Nc2ccc(N3CCCCC3)cc2)C1=O (stereo not given)	TAAR1 agonist 50 (no result: TRPML3 agonist, GPR7 antagonist, TRPN1 ag)
CCOC(=O)C1=C(COC(=O)Cc2ccccc2)NC(=O)NC1C (stereo not given)	none (no result: TRPML3 agonist, TRPN1 ag)
COc1ccc(-n2c(SCC(=O)Nc3ccccc3)nnc2-c2ccc(NS(=O)(=O)c3ccc(C)cc3)cc2)cc1	TAAR1 antagonist 53
COc1ccc(C(=O)CCC(=O)NCCc2ccccc2F)cc1	TAAR1 antagonist 71, TAAR1 agonist 39 (no result: TRPML3 agonist, TRPN1 ag)
CCc1ccc(S(=O)(=O)NCc2cn3ccsc3n2)s1	none
CCn1c(SCc2nc3sc(C(=O)O)c(C)c3c(=O)[nH]2)nnc1-c1ccc(Cl)cc1	LANA-H2B inh active
CC(C)(Cc1ccc(O)cc1)NC(=O)CC(=O)N/N=C/c1ccc([N+](=O)[O-])cc1	none
O=C(NNc1c([N+](=O)[O-])cc(C(F)(F)F)cc1[N+](=O)[O-])c1ccco1	none (no result: TRPML3 agonist, TRPN1 ag)
N#Cc1c(NC(=S)NC(=O)c2ccccc2)sc2c1CCN(CCc1ccccc1)C2	TRPML3 agonist 14.4, TRPN1 ag 23.6 (no result: TAAR1 antagonist, TAAR1 agonist)
O=C(NC1CC2CCCC(C1)N2C(=O)Nc1ccc(Cl)c(C(F)(F)F)c1)C1CC1 (stereo not given)	none
C=C(C)COc1ccc(-c2[nH]ncc2-c2ccc(OC)c(OC)c2)c(O)c1	TAAR1 antagonist 49.5
N#C/C(=C/c1ccncc1)c1nc2ccccc2s1	TRPML3 agonist 19, TRPN1 ag 34
Nc1nnn(CC(=O)N/N=C/c2cccc3ccccc23)n1	none
CCCn1c(SCC(=O)Nc2cc(Cl)ccc2OC)nc(O)cc1=O	none (no result: TRPML3 agonist, GPR7 antagonist, TRPN1 ag)
COC(=O)CCCC(=O)NCC1(N(C)Cc2ccccc2)Cc2ccccc2C1	none (no result: TRPML3 agonist, TRPN1 ag)
O=C(CN1C(=O)/C(=C/c2ccc(C(F)(F)F)cc2)Sc2ccccc21)NCCCN1CCOCC1	none (no result: TRPML3 agonist, TRPN1 ag)
COc1ccc(C(c2nnnn2C2CCCCC2)N2CCN(c3ccc(OC)cc3)CC2)cc1 (stereo not given)	none
COCCn1c(SCC(=O)Nc2ccccc2)nc2c(oc3ccccc32)c1=O	none
CCOC(=O)C1=C(COC(=O)/C=C/c2cc(OC)c(OC)c(OC)c2)NC(=O)NC1C (stereo not given)	none (no result: TRPML3 agonist, TRPN1 ag)
O=C(CCCC(=O)c1ccccc1)NCCc1ccccc1F	TAAR1 antagonist 73, TAAR1 agonist 40 (no result: TRPML3 agonist, TRPN1 ag)
CC1(c2ccc([N+](=O)[O-])cc2)NC(=O)N(CC(=O)Nc2cccnc2Cl)C1=O (stereo not given)	TAAR1 agonist 57 (no result: TRPML3 agonist, GPR7 antagonist, TRPN1 ag)
COC(=O)[C@]12CCCCC=C1N(Cc1cccc3ccccc13)C(=O)[C@H](CC(=O)NCCC(C)C)C2	TAAR1 antagonist 61.6 (no result: LANA-H2B inh, TRPML3 agonist, GPR7 antagonist, TRPN1 ag)
CC1CN(CCc2ccccc2)c2nc3c(c(=O)n(CC(N)=O)c(=O)n3C)n2C1 (stereo not given)	none (no result: TRPML3 agonist, TRPN1 ag)
COc1ccc(C(C(=O)NCc2ccccc2)N(Cc2ccco2)C(=O)c2snc(C(N)=O)c2N)cc1 (stereo not given)	TAAR1 antagonist 63.8 (no result: TRPML3 agonist, TRPN1 ag)
CC1CCN(C2=NC(=O)/C(=C/c3ccccc3F)S2)CC1	none (no result: TRPML3 agonist, TRPN1 ag)
COc1ccc(S(=O)(=O)N(C)C)cc1NC(=O)CCCSc1ccccc1	none (no result: TRPML3 agonist, TRPN1 ag)
c1ccc(-c2nc(-c3ccncc3)no2)cc1	none
COc1ccc(CNC(=O)[C@@H](NC(=O)C2CCN(S(=O)(=O)c3ccc(C)cc3)CC2)C(C)C)cc1OC	LANA-H2B inh 12 (no result: TRPML3 agonist, TRPN1 ag)
COc1cccc(N2CCN(c3ncnc4c3[nH]c3ccccc34)CC2C)c1 (stereo not given)	TAAR1 antagonist 88.8
